Assay results from ChEMBL document CHEMBL4725355, “Design, Synthesis, and Preclinical Evaluation of 3-Methyl-6-(5-thiophenyl)-1,3-dihydro-imidazo[4,5-b]pyridin-2-ones as Selective GluN2B Negative Allosteric Modulators for the Treatment of Mood Disorders” (J Med Chem, 2020).

Experiments:
[1] = AUC (0 to 24 hrs) in Sprague-Dawley rat at 1000 mg/kg, po administered via gavage after 24 hrs using HPMC formulation by LC-MS/MS analysis; assay type: ADME, organism-based; set-up: route oral, dose 1000 mg/kg, time <=24; conditions: in vivo
[2] = Half life in monkey at 0.5 mg/kg, po by LC-MS/MS analysis; assay type: ADME, organism-based, Macaca mulatta; conditions: rhesus monkey, in vivo
[3] = AUC (infinity) in monkey at 0.5 mg/kg, po by LC-MS/MS analysis; assay type: ADME, organism-based, Macaca mulatta; set-up: route oral, time infinity, dose 0.5 mg/kg; conditions: rhesus monkey, in vivo
[4] = Tmax in Sprague-Dawley rat at 250 mg/kg, po administered via gavage after 24 hrs using nanosuspension formulation by LC-MS/MS analysis; assay type: ADME, organism-based; conditions: in vivo
Method in brief: (§1)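 Single oral gavage of a nanosuspension (API:polymer 4:1), diluted with vehicle on the dosing day, at 100, 250 or 500 mg/kg to male Sprague Dawley rats, 3 per dose. Plasma was sampled from 0.5 to 24 h.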

[5] = Solubility of compound in phosphate buffer at pH 7 measured after 3 days; assay type: physicochemical; conditions: time 3 day
Method in brief: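 Solubility in aqueous buffer at pH 2 and pH 7, and in simulated gastric and intestinal fluids.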

[6] = (§2) Ratio of Cmax in Sprague-Dawley rat at 125 mg/kg, po administered via gavage after 24 hrs using HPMC formulation by LC-MS/MS analysis to EC70 for ex vivo receptor occupancy at GluN2B in po dosed Sprague-Dawley rat assessed as 3-[3H] 1-(azetidin-1-yl)-2-[6-(4-fluoro-3-methyl-phenyl)pyrrolo[3,2-b]pyridin-1-yl]-ethanone labelling; assay type: ADME, organism-based
[7] = Drug level in Sprague-Dawley rat brain striatum at 0.03 mg/kg, iv after 120 min by LC-MS/MS analysis; assay type: ADME, organism-based; conditions: read-out: Drug uptake
Method in brief: (§3)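 Single i.v. dose of 0.03 mg/kg in 50% (w/v) PEG/water, pH 7.4; rats n=3 per group, killed at 5, 10, 30, 60 and 120 min. Cerebellum, cortex, striatum and hippocampus dissected, weighed and homogenized; drug quantified by LC-MS/MS and normalized to tissue weight. P<0.05 taken as significant versus cerebellum.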

[8] = as §2, with “250” for “125”, “nanosuspension” for “HPMC”; assay type: ADME, organism-based
[9] = Ex vivo receptor occupancy at GluN2B in Sprague-Dawley rat assessed as 3-[3H] 1-(azetidin-1-yl)-2-[6-(4-fluoro-3-methyl-phenyl)pyrrolo[3,2-b]pyridin-1-yl]-ethanone labelling at 3 mg/kg, po measured after 0.5 hrs by autoradiography; assay type: functional
Method in brief: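 Rats dosed orally at 3 mg/kg in 20% HP-β-CD; brains taken at 0.5, 2 and 6 h. Ex vivo autoradiography of brain slices with the ³H pyrrolo[3,2-b]pyridine GluN2B tracer. Labelling expressed relative to matching brain areas of vehicle-treated animals; n=2, ± SEM.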

[10] = Cmax in Sprague-Dawley rat at 125 mg/kg, po administered via gavage after 24 hrs using HPMC formulation by LC-MS/MS analysis; assay type: ADME, organism-based; set-up: route oral, time 24 hrs, dose 125 mg/kg; conditions: in vivo
Method in brief: (§4)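 Single oral gavage dose to male Sprague Dawley rats, 3 per dose level. Vehicles were a standard suspension in 5% HPMC (125, 250, 500 or 1000 mg/kg) or a nanosuspension (API:polymer 4:1), with stock diluted in vehicle on the day of dosing (100, 250 or 500 mg/kg). Blood was sampled at time points from 0.5 to 24 h.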

Cytochrome P450 2D6 = Cytochrome P450 2D6 (Homo sapiens, UniProt P10635); test: Inhibition of CYP2D6 in human liver microsomes using dextromethorphan as substrate measured after 15 mins by LC-MS/MS analysis; assay type: ADME
Sequence of Cytochrome P450 2D6 (P10635 whole entry, canonical isoform): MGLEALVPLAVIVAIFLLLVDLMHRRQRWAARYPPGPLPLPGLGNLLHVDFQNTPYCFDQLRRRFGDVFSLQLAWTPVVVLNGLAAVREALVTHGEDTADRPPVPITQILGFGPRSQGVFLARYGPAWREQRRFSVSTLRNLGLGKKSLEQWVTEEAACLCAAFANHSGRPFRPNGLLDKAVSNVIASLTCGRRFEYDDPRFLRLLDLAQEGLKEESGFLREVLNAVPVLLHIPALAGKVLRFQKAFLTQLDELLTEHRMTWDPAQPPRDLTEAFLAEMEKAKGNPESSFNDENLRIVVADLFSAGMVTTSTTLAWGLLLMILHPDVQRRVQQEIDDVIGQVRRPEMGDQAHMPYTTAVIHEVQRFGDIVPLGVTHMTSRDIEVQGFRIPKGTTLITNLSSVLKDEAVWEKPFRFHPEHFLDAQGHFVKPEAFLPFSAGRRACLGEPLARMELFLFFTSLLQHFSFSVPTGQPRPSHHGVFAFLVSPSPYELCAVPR
Method in brief: (§5)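 Human liver microsomes incubated with isoform-specific probe substrates and the test compound at concentrations up to 20 µM. IC50 derived from inhibition of metabolite formation; mean of two independent experiments, with known specific inhibitors as positive controls.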

[11] = Half life in Sprague-Dawley rat at 0.5 mg/kg, iv by LC-MS/MS analysis; assay type: ADME, organism-based; conditions: in vivo
[12] = Cmax in Sprague-Dawley rat at 250 mg/kg, po administered via gavage after 24 hrs using HPMC formulation by LC-MS/MS analysis; assay type: ADME, organism-based; set-up: route oral, time 24 hrs, dose 250 mg/kg; conditions: in vivo; method in brief: as §4
[13] = Tmax in Sprague-Dawley rat at 100 mg/kg, po administered via gavage after 24 hrs using nanosuspension formulation by LC-MS/MS analysis; assay type: ADME, organism-based; conditions: in vivo; method in brief: as §1
Cytochrome P450 3A4 = Cytochrome P450 3A4 (Homo sapiens, UniProt P08684); test: Inhibition of CYP3A4 in human liver microsomes using midazolam as substrate measured after 15 mins by LC-MS/MS analysis; assay type: ADME; method in brief: as §5
Sequence of Cytochrome P450 3A4 (P08684 whole entry): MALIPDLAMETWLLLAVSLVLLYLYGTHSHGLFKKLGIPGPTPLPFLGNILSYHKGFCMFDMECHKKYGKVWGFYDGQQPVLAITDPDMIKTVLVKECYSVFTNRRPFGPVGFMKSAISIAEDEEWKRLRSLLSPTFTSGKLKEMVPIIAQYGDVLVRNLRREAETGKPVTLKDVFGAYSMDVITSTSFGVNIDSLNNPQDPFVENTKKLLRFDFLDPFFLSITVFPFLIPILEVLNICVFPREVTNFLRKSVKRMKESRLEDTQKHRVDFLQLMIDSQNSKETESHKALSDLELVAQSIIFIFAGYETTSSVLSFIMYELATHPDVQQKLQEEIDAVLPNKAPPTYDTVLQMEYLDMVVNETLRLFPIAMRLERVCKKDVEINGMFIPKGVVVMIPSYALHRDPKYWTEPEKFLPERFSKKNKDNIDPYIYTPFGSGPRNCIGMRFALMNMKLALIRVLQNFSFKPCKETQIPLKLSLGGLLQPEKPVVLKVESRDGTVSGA

[14] = Half life in dog at 0.1 mg/kg, iv by LC-MS/MS analysis; assay type: ADME, organism-based, Canis lupus familiaris; conditions: in vivo
[15] = AUC (infinity) in monkey at 0.1 mg/kg, iv by LC-MS/MS analysis; assay type: ADME, organism-based, Macaca mulatta; set-up: time infinity, route intravenous, dose 0.1 mg/kg; conditions: rhesus monkey, in vivo
[16] = target: T1, Nuclear receptor subfamily 1 group I member 2 (Homo sapiens, UniProt O75469); test: Activation of human PXR expressed in human DPX2 cells assessed as induction of CYP3A by luciferase reporter gene assay relative to control; assay type: ADME, cell-based
T1 sequence (O75469 whole entry): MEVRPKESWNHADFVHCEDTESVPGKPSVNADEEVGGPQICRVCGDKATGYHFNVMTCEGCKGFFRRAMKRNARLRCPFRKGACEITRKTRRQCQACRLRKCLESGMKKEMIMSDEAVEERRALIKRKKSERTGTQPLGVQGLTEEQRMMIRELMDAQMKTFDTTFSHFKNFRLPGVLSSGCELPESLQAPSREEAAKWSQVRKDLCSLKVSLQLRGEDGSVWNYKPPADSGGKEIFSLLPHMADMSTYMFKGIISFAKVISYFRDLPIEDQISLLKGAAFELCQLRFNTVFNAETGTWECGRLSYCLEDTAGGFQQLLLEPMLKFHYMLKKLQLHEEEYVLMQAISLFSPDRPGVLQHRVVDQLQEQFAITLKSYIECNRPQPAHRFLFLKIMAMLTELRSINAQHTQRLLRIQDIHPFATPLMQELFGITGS
Method in brief: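 Luciferase reporter lines were used. DPX2 is HepG2 carrying human PXR plus a CYP3A4 promoter-luciferase construct. 1A2-DRE carries human AhR plus a CYP1A2 promoter with 3 DRE copies. Luminescence was read with ONE-Glo. Activation was expressed relative to rifampicin (PXR) or omeprazole (AhR).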

[17] = Drug level in Sprague-Dawley rat brain cortex at 0.03 mg/kg, iv after 5 to 120 mins by LC-MS/MS analysis; assay type: ADME, organism-based; conditions: in vivo, time 5-120 min; method in brief: as §3
[18] = Clearance in Sprague-Dawley rat at 0.5 mg/kg, iv using 1:1 PEG-400/water formulation by LC-MS/MS analysis; assay type: ADME, organism-based; conditions: in vivo
Method in brief: (§6)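 Rat IV/PO PK at 0.5 mg/kg IV and 2.5 mg/kg PO, dosed in 1:1 PEG400/water, n=3.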

[19] = Drug level in Sprague-Dawley rat brain hippocampus at 0.03 mg/kg, iv after 30 min by LC-MS/MS analysis; assay type: ADME, organism-based; conditions: read-out: Drug uptake; method in brief: as §3
[20] = AUC (infinity) in Sprague-Dawley rat at 0.5 mg/kg, iv or 2.5 mg/kg, po using 1:1 PEG-400/water formulation by LC-MS/MS analysis; assay type: ADME, organism-based; set-up: dose 2.5 mg/kg; conditions: in vivo; method in brief: as §6

AUC(0-t) [1]: 22300 ng·h/mL
half-life [2]: 1 h
AUC(0-inf) [3]: 385 ng·h/mL
Tmax [4]: 2.7 h
solubility at 72 h [5]: < 4 µM
Ratio [6]: 6
concentration at 2 h [7]: 9.8 ng/mL
Ratio [8]: 17
Cmax [10]: 4240 ng/mL
IC50 (Cytochrome P450 2D6): 15 µM
half-life [11]: 0.8 h
Cmax [12]: 5480 ng/mL
Tmax [13]: 2.7 h
IC50 (Cytochrome P450 3A4): > 50 µM
half-life [14]: 0.8 h
AUC(0-inf) [15]: 190 ng·h/mL
Activity [16]: < 20%
Drug uptake [17]: Active
clearance [18]: 30 mL/min/kg
concentration at 0.5 h [19]: 22.7 ng/mL
AUC(0-inf) [20]: 1830 ng·h/mL
SMILES: Cn1c(=O)n(CC(=O)N2CCC2)c2cc(-c3ccc(C(F)(F)F)s3)cnc21
Occ [9]: 87%
